This is a sample that favours compounds with a hit; in the whole collection about 6.5% have one here.
Pyk2 oligo antag: Pyk2 (human) oligomerization antagonism | Q14289 | Q293 cells, Pyk2 FERM NanoBiT luminescence; stronger effect = lower value | z-score (the deposit names both 25 µM and 10 µM) | 99,000 compounds, 0.83% hits | AID 1347419;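 active = Z-score of -3 or lower, scaled per plate to the spread of control and sample wells; inactive = z-score above -3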;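 also: negative z-score means lost luminescence so less FERM oligomerization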
Target sequence (Q14289 whole entry, looked up): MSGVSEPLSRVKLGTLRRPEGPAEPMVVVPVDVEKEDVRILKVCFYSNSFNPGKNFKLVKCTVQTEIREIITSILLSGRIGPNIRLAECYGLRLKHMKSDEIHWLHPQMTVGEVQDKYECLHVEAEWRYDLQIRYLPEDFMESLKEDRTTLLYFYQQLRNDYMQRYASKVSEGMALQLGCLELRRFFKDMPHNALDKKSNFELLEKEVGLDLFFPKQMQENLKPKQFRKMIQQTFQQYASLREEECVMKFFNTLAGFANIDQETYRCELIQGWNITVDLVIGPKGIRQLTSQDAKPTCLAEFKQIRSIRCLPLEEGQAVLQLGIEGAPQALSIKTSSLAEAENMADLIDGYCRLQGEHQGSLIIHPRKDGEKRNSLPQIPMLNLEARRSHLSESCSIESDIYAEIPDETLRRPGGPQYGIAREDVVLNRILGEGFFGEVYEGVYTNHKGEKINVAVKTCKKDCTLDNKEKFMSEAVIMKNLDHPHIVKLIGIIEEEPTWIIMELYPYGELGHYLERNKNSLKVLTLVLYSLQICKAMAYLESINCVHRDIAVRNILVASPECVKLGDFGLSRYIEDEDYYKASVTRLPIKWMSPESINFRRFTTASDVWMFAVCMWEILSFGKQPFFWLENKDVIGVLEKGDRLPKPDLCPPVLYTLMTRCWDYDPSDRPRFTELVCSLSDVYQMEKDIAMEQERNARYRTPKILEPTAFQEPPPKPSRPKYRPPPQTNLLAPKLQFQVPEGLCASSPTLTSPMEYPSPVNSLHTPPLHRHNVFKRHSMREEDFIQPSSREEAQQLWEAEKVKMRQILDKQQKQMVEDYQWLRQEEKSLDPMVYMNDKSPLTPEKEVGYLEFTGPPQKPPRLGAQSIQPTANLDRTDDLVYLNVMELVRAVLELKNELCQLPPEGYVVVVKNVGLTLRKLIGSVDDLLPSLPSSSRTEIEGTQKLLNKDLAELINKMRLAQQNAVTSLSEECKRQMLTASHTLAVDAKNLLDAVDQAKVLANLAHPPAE
Calb biofilm kill: kills Candida albicans biofilms | AID 834 | 85,000 compounds, 0.14% hits | inhibition, % at 6 µM | C. albicans biofilm + clotrimazole, Alamar Blue;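 active = inhibition above 20%; inactive = inhibition below 20%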;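 also: preformed 24 hr biofilms exposed to compound for 48 hr; 0% = biofilm without compound and 100% = blank killed by clotrimazole plus chlorhexidine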
PostGolgi yeast: growth inhibition of a yeast mutant, post-Golgi transport screen | post-Golgi transport phenotypic cell assay | inhibition, % at 10 µM | 98,000 compounds, 0.9% hits | AID 739;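 also: yeast cells grown in 1536-well plates; yeast grown about 18 h at 30C before absorbance read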
PostGolgi ctrl: inhibits growth of the yeast control strain | efflux-deficient yeast background strain, growth absorbance A615, 16 h | inhibition, % at 10 µM | 98,000 compounds, 5% hits
Ecoli tolC: E. coli tolC mutant growth inhibition; AID 573; 65,000 compounds, 2.2% hits; E. coli BW25113 tolC mutant growth, OD615; growth inhibition, % at 10 µM (by protocol);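 active = growth inhibition at or above a cutoff equal to the mean over every tested compound plus 3 SD, cut at about 60% in these data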;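 also: growth measured after 20 h incubation at 37 °C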
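Test system – E. coli BW25113 ΔtolC::kan, tolC deletion mutant strain · Detection – OD at 615 nm · Buffer or medium – LB with kanamycin 50 µg/mL · Times – 20 h compound exposure of bacteria at 37 °C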
E coli WT exp: growth inhibitors of E. coli BW25113 wild type; OD600 absorbance; growth inhibition, % at 100 µM; 98,000 compounds, 0.15% hits;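 active = growth inhibition above about 50% at one test dose, limit read from the data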;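 also: growth measured after 20 h incubation at 37 °C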
Starred values were filed as active, the others as inactive; · = no result shown. Rule as the data show it, unless noted: active = inhibition above about 30%; inactive = the rest.

SMILES	Pyk2 oligo antag	Calb biofilm kill	PostGolgi yeast	PostGolgi ctrl	Ecoli tolC	E coli WT exp
Cc1ccc(SC(C)C(=O)Nc2ccncc2)cc1 (stereo not drawn)	1.79	4.3	102.3*	89.7*	·	13.0
O=C(O)c1ccc(N2CCCCC2)cc1	2.05	7.6	31.0*	-6.8	-17.0	3.0
O=S(=O)(N1CCCCC1)n1c(Cc2ccccc2)nc2ccccc21	-0.75	2.3	6.8	37.0*	100.0*	2.0
CCOC(=O)N1CCN(C(=O)Cn2nc(-c3ccc(Cl)cc3)ccc2=O)CC1	·	·	-4.8	-0.8	1.7	1.0
Cc1ccc(OCC(=O)N2CCCCC2)c(Br)c1	-0.94	7.1	0.0	4.3	12.4	7.0
COc1ccc(OCCCn2c(=O)oc3ccccc32)cc1	-0.63	3.6	·	·	·	·
COC(=O)c1sc(NC(=O)c2ccc(Cn3cc(Cl)cn3)o2)c(C#N)c1C	1.46	-0.5	16.5	17.6	0.5	-4.0
Cc1cccc(Oc2ncc(-c3ccc(Cl)cc3)cn2)c1	1.26	·	-12.8	10.2	·	-8.0
Cc1ccc(-c2c(C#N)c(N)n3c(nc4ccccc43)c2C#N)cc1	-4.02*	·	4.2	15.7	·	-5.0
CCc1nnc(NC(=O)C2CCN(c3nc(C)cc(C)n3)CC2)s1	0.89	7.7	2.5	0.0	-20.9	-2.0
O=C(CSc1c[nH]c2ccccc12)N1CCCc2ccccc21	·	2.7	5.1	31.4*	·	4.0
COCCCN1C(=O)c2[nH]nc(-c3ccccc3O)c2C1c1ccc(Cl)cc1 (stereo not drawn)	-2.22	5.6	-5.7	14.0	63.7*	4.0
CCOC(=O)c1nnn(-c2nonc2N)c1CSc1ccccc1	0.39	-1.3	-6.3	11.2	·	3.0
Cc1ccc(SCC2CNc3nc4ccccc4c(=O)n32)c(C)c1 (stereo not drawn)	-0.35	·	-3.6	24.4	·	5.0
OC(COc1ccc2ccccc2c1Br)Cn1ccnc1 (stereo not drawn)	1.42	-7.7	-5.5	7.1	98.7*	47.0
Cc1ccc(S(=O)(=O)NC(C)(C)CSc2nncn2N)cc1	-0.18	6.7	3.8	15.6	-7.7	-8.0
CCCCc1ccc(NC(=O)COCC)cc1	0.56	6.5	7.3	-0.3	16.5	15.0
CC(C)(C)c1ccccc1OCC(=O)Nc1ncn[nH]1	0.08	-0.8	17.0	13.8	-15.9	-8.0
O=C(Nc1ccc(SC(F)F)cc1)c1ccc2nccnc2c1	-0.56	5.0	-2.2	31.1*	2.8	-5.0
O=C(CSc1cccc[n+]1[O-])c1cc2ccccc2o1	0.27	·	-5.4	-1.5	5.4	97.0*
Cc1cccc(C)c1NC(=O)/C(=C/c1ccco1)c1ccccc1	-0.81	2.7	-4.7	16.2	·	1.0
Cc1ccccc1NC(=O)/C(=C/c1ccccc1)c1ccccc1	-1.7	·	-2.9	31.4*	·	1.0
CCOC(=O)c1cnn(-c2nc3sc4c(c3c(=O)[nH]2)CCCC4)c1N	·	2.8	·	·	93.5*	·
CCn1c2ccccc2c2cc(/C=N/NC(=O)c3cccc(C)c3)ccc21	-0.46	·	-2.2	34.1*	·	-8.0
Cn1c(C(=O)N2CCN(C(=O)c3ccco3)CC2)cc2c(=O)n(C)c3ccccc3c21	·	2.7	-9.9	34.5*	32.2	-3.0
SMILES	Pyk2 oligo antag	Calb biofilm kill	PostGolgi yeast	PostGolgi ctrl	Ecoli tolC	E coli WT exp
CCCCNC(=O)c1onc(CSc2cccc3ccccc23)c1C(=O)O	·	·	-5.9	16.9	·	-11.0
CCCCOC(=O)Nc1cc(C(=O)OC)ccc1C(=O)OC	-0.95	3.1	4.7	9.9	66.6*	-1.0
CN1CCN(C(=O)/C(=C\c2ccccc2)c2ccccc2)CC1	-0.54	6.2	-2.4	5.1	·	-3.0
Cc1cc(C(C)(C)C)ccc1OCCN1CCCC1	0.93	6.5	66.8*	29.1	·	9.0
CCC(CC)c1nnc(NC(=O)c2ccc(S(=O)(=O)N3CCc4ccccc4C3)cc2)s1	-0.38	·	·	·	·	·
c1ccc(N2CCN(c3nc4ccccc4n4nnnc34)CC2)cc1	-0.96	5.3	-0.2	15.1	22.4	-17.0
O=C(CCc1nc(-c2ccccc2F)no1)Nc1ccc(Oc2ccccc2)cc1	-0.89	2.2	-8.5	34.5*	81.2*	0.0
O=C(Nc1cccc([N+](=O)[O-])c1)C12CC3CC(C1)CC(n1cnc([N+](=O)[O-])n1)(C3)C2	0.87	·	-0.3	18.9	·	8.0

Compound activity: PubChem BioAssay, several laboratories
